Entries after “also recorded” stand apart in the source; their conditions may differ.
How the values were obtained:
pYStat3 = experiment: Immunoblotting of pStat3 in treated U251MG cells; type: cell-based, human; conditions: for effect on pStat3 in treated tumor cells: 5 μM, glioma cells, immunoblotting
Procedure, shortened: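 Whole-cell lysates from U251MG cells given test compound at 5 μM for 0–24 h, or at 0–5 μM for 2 h. Immunoblotted for pY705Stat3 and total Stat3, with GAPDH as loading reference.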

[1] = Cysteamine 1H NMR test for Michael acceptor reactivity; type: physicochemical; conditions: DMSO-d6, 1H NMR
[2] = test system: suppressors of cytokine signaling (SOCS)3; experiment: Immunoblotting, U251MG glioma cells; type: cell-based, human; conditions: 5 μM
Procedure, shortened: (§1)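 U251MG cells given 5 μM test compound for 0–24 h. Whole-cell lysates of equal total protein immunoblotted for pErk1/2, Erk1/2, pS-Akt, Akt, pJAK2, JAK2, SOCS3 and PTP1B, with β-actin or GAPDH as loading reference.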

U373MG cells = experiment: CyQuant cell proliferation assay; type: cell-based; conditions: Homo sapiens, U373 MG, 72 h, read-out: IC50 cell proliferation U373MG
Procedure, shortened: (§2)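 CyQuant DNA-dye proliferation assay on cultured cells after 72 h exposure to test compound. Viability expressed relative to DMSO-treated control cells.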

SF295 cells = experiment: CyQuant cell proliferation assay; type: cell-based; conditions: Homo sapiens, SF-295, 72 h, read-out: IC50 cell proliferation SF295
Procedure, shortened: as §2

pErk1/2MAPK [3] = experiment: Immunoblotting, U251MG glioma cells; type: cell-based, human; conditions: 5 μM
Procedure, shortened: as §1

Stat3 = Stat3 DNA-binding activity/EMSA of nuclear extracts from treated glioma cells; type: cell-based, human; conditions: for effect on Stat3 DNA-binding activity in treated tumor cells: 5 μM, glioma cells, EMSA
Stat5:Stat5 = experiment: Cell-free EMSA, EGF-stimulated NIH3T3/hEGFR nuclear extracts, MGFe probe; type: biochemical, mouse; conditions: 5 μM, 30 min pre-incubation
Procedure, shortened: (§3)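 Nuclear extracts from EGF-stimulated NIH3T3/hEGFR fibroblasts, containing active Stat1, Stat3 and Stat5, preincubated with 5 μM test compound for 30 min at room temperature. Then incubated 30 min with 32P-labelled probe before EMSA: hSIE (Stat1/Stat3 binding) or MGFe (bovine β-casein element; Stat1/Stat5 binding). STAT:DNA bands quantified as percent of control.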

G22 cells [4] = experiment: Growth of glioma patient-derived xenograft cells in vitro; type: cell-based; conditions: Homo sapiens, read-out: inhibitory activity against growth of G22 cells
Stat3:Stat3 = Stat3:Stat3 (Mus musculus, UniProt P42227); experiment: Cell-free EMSA, nuclear extracts pre-incubated with compound, hSIE probe; type: biochemical; conditions: 5 μM, 30 min pre-incubation, NIH3T3/v-Src nuclear extracts
MCF-7 cells = experiment: CyQuant cell proliferation assay; type: cell-based; conditions: Homo sapiens, MCF7, 72 h, read-out: IC50 cell proliferation MCF-7
Procedure, shortened: as §2

pStat5 = experiment: Immunoblotting, EGF-stimulated NIH3T3/hEGFR fibroblasts; type: cell-based, mouse; conditions: 5 μM pre-treatment
Procedure, shortened: (§4)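 NIH3T3/hEGFR fibroblasts pretreated with or without 5 μM test compound for 3 h, then stimulated with 1 μg/ml EGF for 12 min. Whole-cell lysates, equal total protein, immunoblotted for pStat1/Stat1, pStat5/Stat5 and pErk1/2/Erk1/2.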

[5] = test system: protein tyrosine phosphatase (PTP)1B; experiment: Immunoblotting, U251MG glioma cells; type: cell-based, human; conditions: 5 μM
Procedure, shortened: as §1

NIH3T3 cells [6] = experiment: Colony survival assay; type: cell-based, mouse; conditions: 5 μM or less
Procedure, shortened: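 Cells seeded as single cells at 250 per well and treated once the next day with test compound (0–5 μM) for 72 h. Grown until large colonies were visible: 1 week for NIH3T3, 2 weeks for U251MG. Colonies stained with crystal violet for 4 h and counted.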

MDA-MB-231 cells = experiment: CyQuant cell proliferation assay; type: cell-based, human; conditions: Homo sapiens, MDA-MB-231, 72 h, read-out: IC50 cell proliferation MDA-MB-231
Procedure, shortened: as §2

pS-Akt = experiment: Immunoblotting, U251MG glioma cells; type: cell-based, human; conditions: 5 μM
Procedure, shortened: as §1

Stat1:Stat1 = biological target: T1, Stat1:Stat1 (Mus musculus, UniProt P42225); experiment: Cell-free EMSA, EGF-stimulated NIH3T3/hEGFR nuclear extracts; type: biochemical; conditions: 5 μM, 30 min pre-incubation
T1 sequence (P42225 2-749 limits assumed): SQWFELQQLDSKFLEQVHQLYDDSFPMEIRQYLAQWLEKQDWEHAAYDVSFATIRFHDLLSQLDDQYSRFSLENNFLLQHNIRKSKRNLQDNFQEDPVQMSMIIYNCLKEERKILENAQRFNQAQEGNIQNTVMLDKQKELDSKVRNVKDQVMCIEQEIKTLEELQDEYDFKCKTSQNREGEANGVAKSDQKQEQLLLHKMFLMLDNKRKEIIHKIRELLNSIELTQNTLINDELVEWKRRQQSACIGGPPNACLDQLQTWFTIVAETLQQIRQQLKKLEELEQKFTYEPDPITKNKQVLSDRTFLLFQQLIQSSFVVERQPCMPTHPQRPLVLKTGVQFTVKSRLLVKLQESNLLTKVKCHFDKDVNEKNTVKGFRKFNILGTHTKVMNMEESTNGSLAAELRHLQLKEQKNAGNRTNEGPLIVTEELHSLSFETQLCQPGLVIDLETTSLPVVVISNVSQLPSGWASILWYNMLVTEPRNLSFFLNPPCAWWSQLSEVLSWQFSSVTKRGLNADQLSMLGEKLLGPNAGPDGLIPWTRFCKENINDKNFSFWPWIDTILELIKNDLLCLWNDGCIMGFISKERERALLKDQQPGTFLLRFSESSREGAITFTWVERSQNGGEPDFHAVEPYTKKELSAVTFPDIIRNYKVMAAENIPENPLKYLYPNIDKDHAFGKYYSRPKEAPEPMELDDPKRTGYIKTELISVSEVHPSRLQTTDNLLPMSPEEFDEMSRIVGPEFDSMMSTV
Procedure, shortened: as §3

G22 cells [7] = experiment: 3D spheroid assay; type: cell-based, human; conditions: 5 μM, treated once
G10 cells = experiment: Growth of glioma patient-derived xenograft cells in vitro; type: cell-based; conditions: Homo sapiens, read-out: inhibitory activity against growth of G10 cells
pStat1 = experiment: Immunoblotting, EGF-stimulated NIH3T3/hEGFR fibroblasts; type: cell-based, mouse; conditions: 5 μM pre-treatment
Procedure, shortened: as §4

pErk1/2MAPK [8] = experiment: as above; type: cell-based, mouse; conditions: 5 μM pre-treatment
Procedure, shortened: as §4

U251MG cells [9] = experiment: Scratch assay for migration; type: cell-based, human; conditions: 5 μM, 19-h treatment
Procedure, shortened: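 Sub-confluent U251MG monolayers wounded with pipette tips and treated once with test compound (0–5 μM) or DMSO vehicle. Cells allowed to migrate into the denuded area over 19 h, then imaged by microscopy at 10×.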

G12 cells = experiment: Growth of glioma patient-derived xenograft cells in vitro; type: cell-based; conditions: Homo sapiens, read-out: inhibitory activity against G12 cell growth
pStat3 = experiment: Immunoblotting of pStat3 in patient-derived xenograft cells; type: cell-based, human; conditions: 5 μM, 3 h
Procedure, shortened: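 Glioma patient-derived xenograft G22 cells (DMEM, 5–10% heat-inactivated FBS) given 5 μM test compound for 0–24 h. Whole-cell lysates immunoblotted for pStat3 and Stat3, with GAPDH as loading reference.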

U251MG cells [10] = experiment: CyQuant cell proliferation assay; type: cell-based, human
Procedure, shortened: as §2

NIH3T3 cells [11] = experiment: CyQuant cell proliferation assay; type: cell-based, mouse; conditions: 5 μM
Procedure, shortened: as §2

U251MG cells [12] = experiment: Apoptosis by PARP or caspase cleavage; type: cell-based, human; conditions: 24 or 48 h
U251MG cells [13] = experiment: Immunofluorescence staining/confocal microscopy of mitosis; type: cell-based, human; conditions: 15 h treatment
Procedure, shortened: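 U251MG cells on coverslips synchronised by double thymidine block (2 mM) and released for 9 h. Then given DMSO, 100 nM paclitaxel or 8 μM test compound for 15 h. Fixed in 4% paraformaldehyde, permeabilised with 0.1% digitonin and blocked in 0.2% BSA. Stained with anti-β-tubulin (1:350) and anti-MAP1B (1:300) for 1 h at room temperature, then fluorescent secondaries and DAPI; confocal imaging.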

Sequence of Stat3:Stat3 (P42227 2-770 limits assumed): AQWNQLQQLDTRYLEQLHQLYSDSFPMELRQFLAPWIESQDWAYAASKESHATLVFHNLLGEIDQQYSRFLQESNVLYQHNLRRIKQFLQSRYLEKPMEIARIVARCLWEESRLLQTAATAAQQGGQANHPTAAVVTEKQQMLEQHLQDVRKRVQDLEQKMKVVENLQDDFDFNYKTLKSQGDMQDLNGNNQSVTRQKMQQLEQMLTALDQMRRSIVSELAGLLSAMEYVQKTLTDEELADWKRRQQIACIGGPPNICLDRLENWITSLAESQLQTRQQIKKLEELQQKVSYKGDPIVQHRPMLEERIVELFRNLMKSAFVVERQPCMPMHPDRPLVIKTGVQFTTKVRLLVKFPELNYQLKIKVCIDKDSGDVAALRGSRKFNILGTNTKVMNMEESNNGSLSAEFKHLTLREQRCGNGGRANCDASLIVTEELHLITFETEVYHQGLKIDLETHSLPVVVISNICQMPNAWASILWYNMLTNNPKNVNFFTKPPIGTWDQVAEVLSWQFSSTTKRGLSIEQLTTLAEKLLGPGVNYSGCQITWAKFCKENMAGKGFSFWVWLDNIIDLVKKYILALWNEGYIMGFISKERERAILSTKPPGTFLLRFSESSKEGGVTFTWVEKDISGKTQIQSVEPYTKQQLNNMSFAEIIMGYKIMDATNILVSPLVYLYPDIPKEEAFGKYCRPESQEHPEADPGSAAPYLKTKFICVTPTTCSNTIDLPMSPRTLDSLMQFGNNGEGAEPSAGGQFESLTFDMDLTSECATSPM

C/C=C(\C)C(=O)O[C@H]1C[C@@H](C)[C@]2(OC)CC[C@](C)(/C=C3/OC(=O)C(COC(C)=O)=C31)O2 [Compound 10]
effect on pStat3 in treated tumor cells (pYStat3): strongly inhibited
Michael acceptor reaction with cysteamine [1]: Michael acceptor reactions have occurred
effect on SOCS3 levels [2]: no effects
IC50 (U373MG cells): 6.6 to 8.2 µM
IC50 (SF295 cells): 7.4 to 18.3 µM
effect on pErk1/2MAPK levels (pErk1/2MAPK [3]): no effects
effect on Stat3 DNA-binding activity in treated tumor cells (Stat3): strongly inhibited
effect on Stat5:Stat5 activity, cell-free EMSA (Stat5:Stat5): weak effects
inhibition at 5 µM (G22 cells [4]): 45 to 60%
Stat3:Stat3/DNA-binding activity (complexation), cell-free EMSA (Stat3:Stat3): diminished
IC50 (MCF-7 cells): 4.8 to 9.6 µM
effect on EGF-stimulated pStat5 levels (pStat5): no effect
effect on PTP1B levels [5]: no effects
effects on NIH3T3 colony numbers (NIH3T3 cells [6]): moderate or none
IC50 (MDA-MB-231 cells): 5.2 to 9.1 µM
effect on pS-Akt levels (pS-Akt): no effects
effect on Stat1:Stat1 activity, cell-free EMSA (Stat1:Stat1): weak effects
3D spheroid growth (G22 cells [7]): modest
inhibition at 5 µM (G10 cells): 45 to 60%
effect on EGF-stimulated pStat1 levels (pStat1): no effect
effect on EGF-stimulated pErk1/2MAPK levels (pErk1/2MAPK [8]): no effect
migration into the denuded area (U251MG cells [9]): slowed migration
inhibition at 5 µM (G12 cells): 25 to 35%
effect on Phospho-Stat3 in G22 cells (pStat3): moderate inhibition

C/C=C(/C)C(=O)O[C@H]1C[C@@H](C)[C@]2(O)CC[C@](C)(/C=C3/OC(=O)C(COC(C)=O)=C31)O2 [Compound 20]
effect on pStat3 in treated tumor cells (pYStat3): strongly inhibited
effect on SOCS3 levels [2]: no effects
IC50 (U373MG cells): 6.6 to 8.2 µM
IC50 (SF295 cells): 7.4 to 18.3 µM
effect on pErk1/2MAPK levels (pErk1/2MAPK [3]): no effects
effect on Stat3 DNA-binding activity in treated tumor cells (Stat3): strongly inhibited
effect on Stat5:Stat5 activity, cell-free EMSA (Stat5:Stat5): weak effects
Stat3:Stat3/DNA-binding activity (complexation), cell-free EMSA (Stat3:Stat3): diminished
IC50 (MCF-7 cells): 4.8 to 9.6 µM
effect on EGF-stimulated pStat5 levels (pStat5): no effect
effect on PTP1B levels [5]: no effects
IC50 (MDA-MB-231 cells): 5.2 to 9.1 µM
effect on pS-Akt levels (pS-Akt): no effects
effect on Stat1:Stat1 activity, cell-free EMSA (Stat1:Stat1): weak effects
effect on EGF-stimulated pStat1 levels (pStat1): no effect
effect on EGF-stimulated pErk1/2MAPK levels (pErk1/2MAPK [8]): no effect

C=C1C(=O)O[C@@H]2/C=C(\C)CC/C=C(\C)CC[C@@H]12 [costunolide, reference compound]
Stat3 activity in tumor cells, control compounds (pYStat3; Fig. S5E(ii)): did not inhibit
Michael acceptor reaction with cysteamine [1]: formation of diastereomeric Michael adduct mixtures
cell growth activity, control compounds (U251MG cells [10]; panel of cell lines, Fig. S5E(i)): poorly-active or non-specific in activity

C/C=C(\C)C(=O)OCC1=C2/C(=C\[C@@]3(C)CC[C@](O)(O3)[C@H](C)C[C@@H]2OC(=O)/C(C)=C/C)OC1=O [Compound 38]
effect on pStat3 in treated tumor cells (pYStat3): suppressed
effect on NIH3T3 growth (NIH3T3 cells [11]): inhibited NIH3T3 growth
effect on Stat3 DNA-binding activity in treated tumor cells (Stat3): suppressed
IC50 (Stat3; Homo sapiens, U-251, read-out: IC50 Stat3 DNA-binding activity in treated cells): 500 to 2500 nM
Stat3:Stat3/DNA-binding activity (complexation), cell-free EMSA (Stat3:Stat3): diminished
activity against U251MG cell growth (U251MG cells [10]; 5 μM): retained or improved the inhibitory potency

CN[C@@H]1C[C@H]2O[C@@](C)([C@@H]1OC)n1c3ccccc3c3c4c(c5c6ccccc6n2c5c31)C(=O)NC4 [staurosporine]
apoptosis measured by PARP or caspase cleavage (U251MG cells [12]): induced apoptosis

CC(=O)OCC1=C2/C(=C\[C@@]3(C)CC[C@](O)(O3)[C@H](C)C[C@@H]2O)OC1=O [Compound 11]
effect on pStat3 in treated tumor cells (pYStat3): weak effect
effect on Stat3 DNA-binding activity in treated tumor cells (Stat3): weak effect
effect on Stat5:Stat5 activity, cell-free EMSA (Stat5:Stat5): weak effects
Stat3:Stat3/DNA-binding activity (complexation), cell-free EMSA (Stat3:Stat3): diminished
chromatid structures and sister-chromatids segregation (mitosis) (U251MG cells [13]): minimal effect
effect on Stat1:Stat1 activity, cell-free EMSA (Stat1:Stat1): weak effects

CC(=O)O[C@H]1C(=O)[C@@]2(C)[C@H]([C@H](OC(=O)c3ccccc3)[C@]3(O)C[C@H](OC(=O)[C@H](O)[C@@H](NC(=O)c4ccccc4)c4ccccc4)C(C)=C1C3(C)C)[C@]1(OC(C)=O)CO[C@@H]1C[C@@H]2O [paclitaxel, reference compound]
chromatid structures and sister-chromatids segregation (mitosis) (U251MG cells [13]): caused strong defects
apoptosis measured by PARP or caspase cleavage (U251MG cells [12]): induced apoptosis

C=C(C)C(=O)O[C@H]1C[C@@H](C)[C@]2(OC)CC[C@](C)(/C=C3/OC(=O)C(COC(C)=O)=C31)O2 [Compound 9]
effect on pStat3 in treated tumor cells (pYStat3): little impact
Michael acceptor reaction with cysteamine [1]: indicative of Michael acceptor reactions
Stat3:Stat3/DNA-binding activity (complexation), cell-free EMSA (Stat3:Stat3): no effect; also recorded: only weakly inhibited

Source: PMC4834983 (Journal of medicinal chemistry, 2015)
